From PubChem
In the library only some 3.6% were active in any assay of this set; here they are far more common.
SR-BI DiI-HDL act: SR-BI HDL lipid transfer activation; CHO ldlA[mSR-BI] cells, DiI-HDL uptake fluorescence, 3 h; 100 = double the neutral-control signal; activation, % at 12.5 µM; 320,000 tested, 0.096% active; AID 504775;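 active = mean replicate activation of at least 60% and every replicate at or above 60%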;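 note: 0% = median plate neutral-control signal and 100% = twice that signal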
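system = CHO ldlA[mSR-BI] cells, LDL receptor-null, SR-BI overexpressing | medium = Ham's F12 with 0.5% BSA, HEPES 25 mM, pH 7.4 | probe or stimulus = DiI-HDL 10 µg/mL | compound dosing = single-point compound dose | incubation = compound exposure 3 h, 37 °C | technique = DiI fluorescence, bottom read | read-out = cell-associated DiI fluorescence as measure of HDL uptake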
SR-BI DiI inh: blocks mouse SR-BI lipid uptake from DiI-HDL; Q61009; ldlA[mSR-BI] CHO cells, DiI-HDL uptake fluorescence, 3 h; inhibition, % at 12.5 µM; 320,000 tested, 0.96% active;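 active = mean replicate inhibition of at least 70% and a set share of replicates each scoring 70 or more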;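 note: 0% = median of neutral control wells and 100% = median of positive control wells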
Target sequence (Q61009 whole entry, looked up): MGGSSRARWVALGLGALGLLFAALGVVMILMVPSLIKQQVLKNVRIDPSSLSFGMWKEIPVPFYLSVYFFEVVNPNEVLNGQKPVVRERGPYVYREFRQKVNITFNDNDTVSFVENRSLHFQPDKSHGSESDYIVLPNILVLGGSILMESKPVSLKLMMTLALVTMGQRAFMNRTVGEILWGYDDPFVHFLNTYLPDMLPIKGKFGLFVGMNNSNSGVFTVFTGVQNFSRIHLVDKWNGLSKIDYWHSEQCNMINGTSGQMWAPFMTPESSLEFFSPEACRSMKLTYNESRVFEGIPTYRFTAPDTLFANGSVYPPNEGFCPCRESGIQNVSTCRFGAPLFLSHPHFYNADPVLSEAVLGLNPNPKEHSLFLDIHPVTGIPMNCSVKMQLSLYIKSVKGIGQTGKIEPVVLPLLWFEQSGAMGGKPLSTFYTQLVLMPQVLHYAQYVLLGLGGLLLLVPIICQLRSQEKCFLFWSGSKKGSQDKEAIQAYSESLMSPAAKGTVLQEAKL
Wnt act: Wnt/beta-catenin pathway activation. Wnt/beta-catenin reporter cell assay, activator, plate reader. activation, % at 9.35 µM. 300,000 tested, 1.2% active; in the data active = activation above about 30%, passing the limit was not always enough;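 note: 0% = neutral control wells and 100% = positive control wells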
MITF act: increases MITF-driven TRPM1 promoter luciferase signal; SK-MEL-5 TRPM1-promoter luciferase, 24 h; % of positive control, neutral wells = 0; activation, % at 12.5 µM; 300,000 tested, 0.75% active; AID 588334;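 active = mean activation of at least 80% with every replicate also reaching 80%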;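 note: 0% = neutral control wells and 100% = parthenolide positive control wells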
HSF1 activator: increases HSF-1 driven luciferase reporter signal; 300,000 tested, 1.7% active; activation, % at 9 µM; NIH3T3-HGL HSF-1 luciferase reporter, MG132, 8 h; 100% = twice DMSO control signal;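 active = mean replicate activation of at least 50% with a set share of replicates each reaching 50%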;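 note: 0% = median of the neutral control wells and 100% = twice that signal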
The depositor's hits bear a star; ? = inconclusive; . = no result given.

SMILES	SR-BI DiI-HDL act	SR-BI DiI inh	Wnt act	MITF act	HSF1 activator
CCn1ccnc1CN(C)C(=O)c1cc(COc2ccccc2SC)on1	-24.4	24.4	22.9	?	17.6
Cn1c(SCc2ccc(C#N)cc2Cl)nc2ccccc21	6.0	-6.0	.	?	92.8*
CCSc1n[nH]c(=O)n1C	.	.	3.0	.	.
Nc1nnc(CC(=O)N/N=C/c2ccc(-c3cccc(C(=O)O)c3)o2)s1	22.7	-22.7	37.8*	8.1	14.9
CCCc1ccc2oc(C(=O)N(C)Cc3nccs3)c(C)c2c1	-6.4	6.4	12.8	40.8	66.5*
O=C(Nc1cccc(S(=O)(=O)NCc2ccco2)c1)c1cc(-c2ccc(F)cc2)nc2ccccc12	-73.7	73.7*	-2.3	-2.9	16.2
O=[N+]([O-])c1ccc(-c2csc(N3CCc4ccccc4C3)n2)cc1	1.4	-1.4	.	15.7	-2.1
COc1cccc(NC(=O)c2sc3nc4n(c(=O)c3c2C)CCC4)c1	-15.8	15.8	14.7	76.7	42.0
O=[N+]([O-])c1ccc(F)cc1OCc1nc(-c2cccs2)no1	-0.5	0.5	16.5	?	66.0*
Cc1nc2ccc(NC(=O)c3cc(Cl)ccn3)cc2s1	-15.6	15.6	21.7	56.7	39.5
O=C(CN1C(=O)/C(=C\c2cccc(Cl)c2)Sc2ccccc21)NCCCN1CCOCC1	-17.7	17.7	-4.6	-3.7	90.4*
O=C(OCCOc1ccccc1)c1cccc(S(=O)(=O)N2CCOCC2)c1	-38.9	38.9	-0.9	.	.
Cn1ccnc1SCC(=O)Nc1ccccc1	10.2	-10.2	.	8.1	-7.3
CN(c1ccccc1)c1nc(N)c(C#N)c(CC#N)c1C#N	15.1	-15.1	-54.5	-15.5	69.3*
O=C(Nc1ccc(-c2ccc(N3CCCCC3)nn2)cc1)c1ccco1	-38.0	38.0	22.1	98.6*	-6.1
COc1ccccc1C(=O)N1CCN(C(=O)[C@@H](Cc2ccccc2)NC(=O)[C@H]2O[C@@H](n3ccc(=O)[nH]c3=O)[C@H](O)[C@@H]2O)CC1	.	.	0.2	.	.
CCOc1nc(N2CCOCC2)nc(C)c1[N+](=O)[O-]	-8.3	8.3	32.8*	-5.9	-2.7
O=C(N/N=C1\CC2CC=CC12)c1ccc(Br)cc1 (configuration not stated)	15.2	-15.2	-0.6	0.4	13.9
CC(C)NC(=O)C1(C)CN(S(C)(=O)=O)CC(=O)N1CCCN1CCOCC1 (configuration not stated)	.	.	-1.2	.	.
CCCCOc1ccc(C(=O)NCCc2ccccc2)cc1	8.5	-8.5	14.2	25.8	41.3
Fc1ccccc1CSc1ccc(-c2ccco2)nn1	21.0	-21.0	10.7	95.4*	.
CC(=O)Nc1ccc(Nc2nc(-c3cc4ccccc4oc3=O)cs2)cc1	-55.3	55.3	-0.1	.	-2.7
Cc1ccc(NC(=O)c2ccc(CSc3nnc(C)s3)cc2)cc1	-45.1	45.1	-3.5	70.1	?
COc1cc2[nH]c(C(=O)Nc3ccc4c(c3)OCCO4)cc2c(OC)c1OC	-85.6	85.6*	3.9	-21.6	-37.3
C[C@@H]1CN([C@@H](C)CO)C(=O)c2cc(Br)cnc2O[C@H]1CN(C)C(=O)NC1CCCC1	.	.	-1.1	.	.
SMILES	SR-BI DiI-HDL act	SR-BI DiI inh	Wnt act	MITF act	HSF1 activator
CC(NC(=O)Cn1nc(C(=O)O)c2ccccc2c1=O)c1ccccc1 (configuration not stated)	-18.5	18.5	1.3	-1.9	52.4*
CCOC(=O)c1c(C)[nH]c(C(=O)COC(=O)CSC)c1C	36.5	-36.5	.	2.9	25.6
Cc1ccc(C(=O)NC(=C(Cl)Cl)S(=O)(=O)c2ccc(Cl)cc2)cc1	6.3	-6.3	0.5	12.0	185.1*
Nc1c(Cl)cc(N=Nc2ccccc2)cc1Cl	-2.7	2.7	1.8	8.3	.
CC(C)c1ccc(/C=C/C(=O)n2nnc3ccccc32)cc1	8.6	-8.6	1.6	.	83.0*
Nc1[nH]n(-c2ccccc2)c(=O)c1N=Nc1ccc2c(c1)OCCO2	1.3	-1.3	34.4*	61.1	-23.6
Cc1ccc(CN2CC=CS2(=O)=O)cc1	.	.	-2.3	.	.
Cc1ccccc1CCN(C(=O)c1csnn1)C(C(=O)NC1CCCC1)c1ccncc1 (configuration not stated)	.	.	0.0	-7.1	9.5
Cc1cnc(C(=O)OCC(=O)Nc2ccc(OCc3ccccc3)cc2)cn1	3.6	-3.6	32.5*	95.7*	.
COc1ccc(C)cc1S(=O)(=O)NCCN1CCOCC1	-74.1	74.2*	-0.1	-7.5	-11.1
